Assay outcomes: PubChem BioAssay, several laboratories
Most compounds without a hit are left out; they make up all but 2.5% or so of the library.
TRPC6 act: mouse TRPC6 channel activators, primary screen, cell-based, HEK293, membrane potential dye; Short transient receptor potential channel 6 (Mus musculus), Q61143; HEK293-TRPC6 membrane potential dye fluorescence; active compounds read high; B-score at 10 µM; hit rate 0.13% among 310,000;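 active = B-score of the integrated fluorescence ratio above library mean plus 3 SD, and starting fluorescence ratio within library mean plus 5 SD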;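 note: higher score means more depolarization so channel activation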
TRPC6 inh: mouse TRPC6 channel inhibitors, primary screen, cell-based, HEK293, membrane potential dye | ACh-evoked depolarization; active compounds read low | Short transient receptor potential channel 6 (Mus musculus), Q61143 | AID 2553, 2010 | B-score at 10 µM | hit rate 1.1% among 310,000;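 active = B-score under library mean minus 3 SD, initial fluorescence not abnormally high, positive integrated signal ratio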;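 note: B-score derived from integrated fluorescence ratio over the kinetic read; more negative B-score means stronger inhibition of depolarization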
TRPC4 agonist: activators of mouse TRPC4 channel, primary screen, Fluo4 calcium, HEK293 TRPC4beta/mu-opioid cells; hit rate 0.49% among 310,000; AID 2237, 2010; Fluo4 calcium fluorescence; active compounds read high; B-score at 10 µM;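 active = B-score above 5 SD of library B-scores, and initial fluorescence ratio not above library mean plus 5 SD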;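 note: positive B-score marks a calcium rise read as TRPC4 activation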
Target sequence (Q9QUQ5 whole entry, looked up): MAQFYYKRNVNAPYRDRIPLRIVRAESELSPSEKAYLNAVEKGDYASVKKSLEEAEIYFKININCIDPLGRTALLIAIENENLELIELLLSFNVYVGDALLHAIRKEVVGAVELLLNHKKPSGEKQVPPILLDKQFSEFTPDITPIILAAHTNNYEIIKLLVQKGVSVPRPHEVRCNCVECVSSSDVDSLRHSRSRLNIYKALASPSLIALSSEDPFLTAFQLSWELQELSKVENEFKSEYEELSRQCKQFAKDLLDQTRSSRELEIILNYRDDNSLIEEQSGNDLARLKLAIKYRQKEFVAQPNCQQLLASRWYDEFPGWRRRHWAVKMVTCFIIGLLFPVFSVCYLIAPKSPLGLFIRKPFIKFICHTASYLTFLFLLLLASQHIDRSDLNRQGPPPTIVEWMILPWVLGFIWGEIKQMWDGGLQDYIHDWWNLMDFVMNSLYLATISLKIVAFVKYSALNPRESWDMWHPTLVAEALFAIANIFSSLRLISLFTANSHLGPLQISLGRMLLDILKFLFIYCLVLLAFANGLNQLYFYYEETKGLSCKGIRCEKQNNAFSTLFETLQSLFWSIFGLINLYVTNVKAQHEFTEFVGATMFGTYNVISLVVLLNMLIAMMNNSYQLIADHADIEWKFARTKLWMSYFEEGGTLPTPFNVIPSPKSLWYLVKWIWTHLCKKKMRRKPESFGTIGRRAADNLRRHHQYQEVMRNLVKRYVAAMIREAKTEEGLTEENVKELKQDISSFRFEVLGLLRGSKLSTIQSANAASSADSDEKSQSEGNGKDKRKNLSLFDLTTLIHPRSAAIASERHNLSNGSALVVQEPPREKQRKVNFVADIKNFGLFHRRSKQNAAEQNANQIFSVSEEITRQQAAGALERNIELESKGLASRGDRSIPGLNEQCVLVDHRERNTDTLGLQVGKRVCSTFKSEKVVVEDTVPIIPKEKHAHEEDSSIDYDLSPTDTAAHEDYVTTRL
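Test system: HEK293 cells stably co-expressing mouse TRPC4beta and mu-opioid receptor | Schedule: Fluo4 dye loading 45 min at room temperature, 110 s recording | Measured by: Kinetic Fluo4 calcium fluorescence, 5 s baseline at 1 Hz | Evaluation: B score of integrated ratio | Controls: Buffer (low) and maximal DAMGO (high)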
TRPC4 PAM: positive allosteric modulators of TRPC4, primary screen, cell-based, mouse TRPC4beta, HEK293 mu-opioid, Fluo-4 calcium; DAMGO EC20, Fluo-4 Ca2+ flux; active compounds read high; Short transient receptor potential channel 4 (Mus musculus), Q9QUQ5; hit rate 0.42% among 310,000; AID 2227, 2009; B-score at 10 µM;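 active = B-score of calcium response area above 5 SD of library B-scores, with initial fluorescence ratio within 5 SD of library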
Pemphigus Ab inh: inhibitors of pemphigus antibody binding to DSG3, primary screen, biochemical, bead-based, flow cytometry, scFv-GFP; Desmoglein-3 (Homo sapiens), P32926; DSG3-coupled beads, scFv-anti-DSG3-GFP binding; active compounds read low; binding (percent of control), % at 10 µM; hit rate 0.48% among 310,000; AID 588358, 2011;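 active = binding more than 3 SD below its plate's average and above zero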;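 note: hits lower antibody fragment binding to DSG3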
TRPC4 inh: inhibitors of mouse TRPC4 channel, primary screen, Fluo4 calcium, HEK293 TRPC4beta/mu-opioid cells | Short transient receptor potential channel 4 (Mus musculus), Q9QUQ5 | DAMGO-evoked Fluo4 calcium flux; active compounds read low | B-score at 10 µM | hit rate 0.39% among 300,000 | AID 2247, 2010;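 active = B-score over 3 SD under the library average, no early fluorescence shift, positive overall ratio signal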
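Assay system: Stable TRPC4beta/mu-opioid receptor HEK293 cells | Reagent: DAMGO in two steps, submaximal then maximal | Compound dosing: Single concentration per test compound | Signal: Fluo4 Ca2+ flux fluorescence | Evaluation: Per-well B score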
Of the large screens only hits and unclear results are named; the others gave an inactive call.

COc1ccc(/C=C/C(=O)c2cc3cccc(OC)c3oc2=O)cc1	Pemphigus Ab inh 100
O=C(NCc1ccco1)c1cnn2c1NC(c1ccc(Br)cc1)CC2C(F)(F)F (configuration not stated)	TRPC4 PAM 13
Cc1ccc(NC(=O)CSc2nnc(Cc3csc(C)n3)o2)c(C)c1	none
COc1ccc(CNC(=O)C[C@H]2C[C@H](C(=O)N(C(C)C)C(C)C)[C@@]3(C)c4[nH]c5cc(-c6ccco6)ccc5c4CCN3C2=O)cc1OC	none (no result: TRPC6 act, TRPC6 inh, TRPC4 agonist, TRPC4 PAM, TRPC4 inh)
Brc1cccc(-c2nc3cccnc3nc2-c2cccc(Br)c2)c1	none
COc1ccccc1CC(=O)N1CCCC(CCC(=O)NCc2ccccc2F)C1 (configuration not stated)	none
Cc1ccc(-c2cn(-c3ccc(OC(F)F)cc3)c3[n+]2CCCCC3)cc1	none
Cc1ccc(N2CC(O)CSC2=Nc2ccccc2)cc1 (configuration not stated)	none (no result: TRPC6 act, TRPC6 inh, TRPC4 agonist, TRPC4 PAM, TRPC4 inh)
CC(C)(C)c1ccc(C(=O)c2c[nH]c(C(=O)NCCCN3CCOCC3)c2)cc1	Pemphigus Ab inh -3.8
CC(C)CN(CC(C)C)c1nn[nH]n1	Pemphigus Ab inh 86 (no result: TRPC6 act, TRPC6 inh, TRPC4 agonist, TRPC4 PAM, TRPC4 inh)
CCN(CC)CC(=O)NN(Cc1ccccc1)c1ccccc1	none (no result: Pemphigus Ab inh)
CCOC(=O)CC(NC(=O)c1cc2cc(Br)ccc2oc1=O)c1cccc([N+](=O)[O-])c1 (configuration not stated)	TRPC4 PAM 26
CC(C)(C)NC(=O)CN(C(=O)CN1C(=O)C(=O)c2ccccc21)C(C)(C)C	none
CN1CCCN(C(=O)c2cc(-c3ccc(Cl)c(Cl)c3Cl)nc3ccccc23)CC1	TRPC4 agonist 52
CCC(=O)N1CCc2cc(S(=O)(=O)NCCC(=O)N3CCN(Cc4ccccc4)CC3)ccc21	none
CCOC(=O)c1cc2cc([N+](=O)[O-])ccc2oc1=O	none
N#Cc1ccc(-c2ccc(F)cc2)nc1Oc1ccccc1	none
COc1cc(Sc2ccc(C)cc2)c(OC)cc1N	Pemphigus Ab inh 80
O=C(CSc1nnc(-c2ccc(Cl)cc2Cl)n1C1CCCCC1)N1CCCC1	TRPC4 inh -6 (no result: Pemphigus Ab inh)
C/C(=N\Nc1c([N+](=O)[O-])c(C)nn1C)c1ccc(F)cc1F	none (no result: Pemphigus Ab inh)
Cc1ccc(-n2sc3cc(F)ccc3c2=O)c(C)c1	Pemphigus Ab inh 63 (no result: TRPC6 act, TRPC6 inh, TRPC4 agonist, TRPC4 PAM, TRPC4 inh)
O=C(NCc1ccccc1)C1=C[C@H](c2ccc(Br)cc2)C[C@H](OCc2ccc(CO)cc2)O1	TRPC4 PAM 15
Cc1ccccc1NC(=O)Cc1nc(COC(=O)c2cccc([N+](=O)[O-])c2)cs1	Pemphigus Ab inh 78
COc1ccc(/C=C2\SC(=S)N(C(Cc3ccccc3)C(=O)O)C2=O)cc1 (configuration not stated)	TRPC4 inh -8
COc1ccccc1CN=C1Nc2ccccc2CS1	TRPC4 agonist 71
Cc1ccccc1-c1nc(C#N)c(N2CCCCC2)o1	none
CC(=O)c1ccc(S(=O)(=O)NCc2ccc(C(=O)NCC(c3ccccc3)N(C)C)cc2)cc1 (configuration not stated)	TRPC4 agonist 177
CCCOC(=O)c1ccc(Cl)c(NC(=O)c2cccnc2)c1	none (no result: Pemphigus Ab inh)
CCOc1nc(C)cc(C)c1S(=O)(=O)c1cccc(C)c1	TRPC4 PAM 19 (no result: Pemphigus Ab inh)
C=C1CCN(CC(=O)OC)S(=O)(=O)c2ccccc21	none
COc1ccc(C)cc1Nc1n[n+](-c2ccccc2)c(-c2ccc(OC)c(OC)c2OC)s1	none
COCCCN1CC(=O)N2C(c3ccccc3)c3[nH]c4ccccc4c3C[C@H]2C1=O (some centres not stated)	Pemphigus Ab inh inconclusive
COc1ccc(O)c(/C=N/NC(=O)CCC(=O)Nc2ccc(F)cc2)c1	Pemphigus Ab inh inconclusive
Cc1cc(NC(=O)CCCN2C(=O)/C(=C/c3cccs3)SC2=S)no1	Pemphigus Ab inh 16
C/C(=N\NC(=O)c1ccc(NS(=O)(=O)c2cccs2)cc1)c1ccc(O)cc1O	none
Cc1cc(S(=O)(=O)NC2CCN(Cc3ccccc3)CC2)c(C)cc1Cl	TRPC4 PAM 20
Cc1ccc(OCCC(=O)NNC(=O)c2nn(C)c(=O)c3ccccc23)cc1	none (no result: TRPC6 act, TRPC6 inh, TRPC4 agonist, TRPC4 PAM, TRPC4 inh)
CCOC(=O)C1(CCOc2ccccc2)CCN(Cc2ccc(COC)o2)CC1	none
COc1ccc(NCC(=O)N/N=C2\CCc3ccccc32)cc1	Pemphigus Ab inh 106
O=C(c1ccc2c(c1)OCO2)N1CCC2(CC1)Oc1ccc(Cl)cc1C(=O)C21CC(c2ccc(Cl)cc2)=NO1 (configuration not stated)	none (no result: Pemphigus Ab inh, TRPC4 inh)
Cc1nc(N2CCCCC2)c(C#N)c(C)c1[N+](=O)[O-]	TRPC4 inh -5
Cc1ccccc1Cn1c(CN2CCc3ccccc3C2)nc2c1c(=O)n(C)c(=O)n2C	TRPC4 agonist 52, TRPC4 PAM 119
CCn1c(C(C#N)/C(=N\S(=O)(=O)c2cccs2)c2ccccc2)nc2ccccc21 (configuration not stated)	Pemphigus Ab inh 73.9
Cn1c(/N=C/c2cccs2)nc2ccccc21	none
Cc1c(C(=O)N(C)C(C)c2ccccn2)oc2c(F)cccc12 (configuration not stated)	none (no result: Pemphigus Ab inh)
Cn1c(=O)c2c(nc(CN3CCc4ccccc4C3)n2Cc2ccc(F)cc2)n(C)c1=O	TRPC4 PAM 23
O=C(CSCC(=O)Nc1nc(-c2ccc3c(c2)OCO3)cs1)Nc1nccs1	none
CC(C)CCN1CCN(Cc2nc(-c3ccc(F)cc3)cs2)CC1CCO (configuration not stated)	none
CCOc1ccccc1NC(=O)C(=O)N/N=C/c1ccc([N+](=O)[O-])cc1	Pemphigus Ab inh 93
CCOCCn1c(N2CCN(c3ccccc3)CC2)nc2c1c(=O)n(C)c(=O)n2C	none
Cc1cc2c(N=NC(=O)C3CC3c3ccccc3)c(O)[nH]c2cc1Br (configuration not stated)	none
CCC(C)(C)n1nnnc1C(c1ccc(O)c(OC)c1)N1CCN(c2nc3ccccc3s2)CC1 (configuration not stated)	TRPC4 agonist 58
O=C(O)c1ccc(-c2sc(Nc3ccccc3)n[n+]2-c2ccc(F)cc2)cc1	none
O=C(COC(=O)/C=C/c1ccc(Br)o1)Nc1ccc2[nH]c(=O)[nH]c2c1	Pemphigus Ab inh 57
c1ccc2[nH]c(CCCCc3nc4ccccc4[nH]3)nc2c1	TRPC4 inh -6
CC[C@H]1C(Nc2ccccc2)C[C@@H]2CCN3C(=O)CC[C@H]1[C@H]23 (some centres not stated)	none (no result: TRPC6 act, TRPC6 inh, TRPC4 agonist, TRPC4 PAM, TRPC4 inh)
